37 sequences from the array DNA melting data of Ke et al. (doi:10.1101/2024.01.08.574731) can be followed below.

Data set [1] in a line: folding enthalpy; higher = less favourable; fluorescence melt of hairpins on a sequencing array, two-state fit. The following applies: sodium 0.088 M. In outline: (§1)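 Folding enthalpy and melting temperature were estimated with bootstrapped two-state fits and combined across four replicates by inverse-variance weighting, with fitted temperatures raised by 9.35 °C to match UV melts. The data were Cy3 fluorescence of library hairpins, with annealed Cy3 and quencher oligos, on a sequenced MiSeq flow cell in 50 mM Na-HEPES pH 8.0, 25 mM NaCl, imaged in 2.5 °C steps up to 60 °C and normalised to pre-quench Cy3 and control constructs.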

The nature of data set [2]: melting temperature; fluorescence melt of hairpins on a sequencing array, two-state fit, raised by 9.35 °C to match UV melts. The following applies: sodium 0.088 M. In outline: as §1

Regarding GGGTAGGCGAAAGCCCCC (((..(((....)))))), the folding enthalpy in data set [1] is -70.6 kJ/mol. For the same sequence, the Tm in data set [2] was 53 °C.
Consider GCGTACTAACGC ((((....)))), for which, in data set [1], the folding enthalpy was -114 kJ/mol. Further, in data set [2], the Tm worked out at 53 °C.
Taken in the same sequence, the figures for GTTAGGGGAAACCTTAAC ((((.((....)).)))) were -93.5 kJ/mol and 33.4 °C.
On the same counts, the results for GCCACTGCGAAAGCAGGC (((..(((....)))))) are -37.2 kJ/mol and 46 °C.
GTCCTCGAAAGAGACGAC ((((((....)))..))): the folding enthalpy in data set [1] was -83.6 kJ/mol. Besides, in data set [2], the Tm came out at 42 °C.
On the same counts, the results for GTGTTACGAAAGTACCAC (((.(((....))).))) are -123 kJ/mol and 43.2 °C.
On the same counts, the results for GATCTACTATAGATC ((((((...)))))) are -105 kJ/mol and 40.5 °C.
On to GCGTTCCCGAAAGGGCGC (((..(((....)))))), for which, in data set [1], the folding enthalpy was -114 kJ/mol. In addition, in data set [2], the Tm amounted to 53.9 °C.
Take GCTCAAGGAAACTTGAGC (((((((....))))))): the folding enthalpy in data set [1] was -194 kJ/mol. In addition, in data set [2], the Tm stood at 64.4 °C.
In the case of GGAGTGCGAAAGCAGTCC (((.(((....))).))), in data set [1], the folding enthalpy was -126 kJ/mol. Besides, the Tm in data set [2] was 65.8 °C.
On the same counts, the results for GATCCTAGGAGGATC ((((((...)))))) are -148 kJ/mol and 54.1 °C.
For GTTTTACCGAAAGGTAAC (((..(((....)))))), in data set [1], the folding enthalpy is -51.7 kJ/mol. The Tm in data set [2] was 33.6 °C.
Taken in the same sequence, the figures for GAAACCGAAAGGTGTTC ((((((....))).))) were -54.3 kJ/mol and 36.5 °C.
On the same counts, the results for GAGCACCGAAAGGTACTC (((.(((....))).))) are -154 kJ/mol and 50 °C.
As for GAGGAGCGAAAGCTTCTC (((.(((....))).))), the folding enthalpy in data set [1] is -139 kJ/mol. In addition, the Tm in data set [2] came out at 57.2 °C.
On the same counts, the results for GTCGAACGAAAGTTTGAC (((.(((....))).))) are -176 kJ/mol and 54.5 °C.
In the case of GCTGCCGAAAGGCGAGC ((((((....))).))), in data set [1], the folding enthalpy was -77.9 kJ/mol. Besides, the Tm in data set [2] was found to be 64.3 °C.
On the same counts, the results for GTGCCGCGAAAGCGACAC (((.(((....))).))) are -144 kJ/mol and 65.7 °C.
Taken in the same sequence, the figures for GCATTGCGAAAGCGGTGC (((..((....))..))) were -93.5 kJ/mol and 58.8 °C.
On the same counts, the results for GATCCAAGGGTGGATC ((((((....)))))) are -134 kJ/mol and 48.4 °C.
GGTCCAGAAATGGACC ((((((....)))))): the folding enthalpy in data set [1] was -192 kJ/mol. For the same sequence, the Tm in data set [2] was determined as 64 °C.
Taken in the same sequence, the figures for GCGCCTGGAAACAGACGC (((.(((....))).))) were -123 kJ/mol and 55.8 °C.
Taken in the same sequence, the figures for CGCGGAAGCGTCCGCG ((((((....)))))) were -55.9 kJ/mol and 53.2 °C.
Taken in the same sequence, the figures for GATCCCGAAAGGGTTATC ((((((....)))..))) were -34.2 kJ/mol and 27.5 °C.
Consider GATCGCGGGGCGATC ((((((...)))))), for which the folding enthalpy in data set [1] is -124 kJ/mol. Besides, the Tm in data set [2] came out at 68 °C.
Take GCTTCGCGAAAGCCGAGC (((..((....))..))): the folding enthalpy in data set [1] was -77.2 kJ/mol. For the same sequence, the Tm in data set [2] came to 41.7 °C.
On the same counts, the results for GCCGTCGGAAACGGTGGC (((..((....))..))) are -92 kJ/mol and 51.3 °C.
Taken in the same sequence, the figures for GCTTGCGGAAACGTAAGC ((((.((....)).)))) were -147 kJ/mol and 52.5 °C.
Taken in the same sequence, the figures for GGGTGCCGAAAGGCCCC (((.(((....)))))) were -91.1 kJ/mol and 67.2 °C.
For the sequence GCACCTGGAAACAGACGC ((..(((....)))..)), in data set [1], the folding enthalpy is -64.1 kJ/mol. For the same sequence, the Tm in data set [2] is 29.2 °C.
Take GCGGACGCCGC ((((...)))): the folding enthalpy in data set [1] was -79.7 kJ/mol. Moreover, the Tm in data set [2] worked out at 58.3 °C.
Taken in the same sequence, the figures for GTTCGAGCGAAAGCTAAC (((..(((....)))))) were -30.5 kJ/mol and 24.6 °C.
Take GCTCAACCGAAAGGTAGC (((..(((....)))))): in data set [1], the folding enthalpy is -77.1 kJ/mol. Moreover, the Tm in data set [2] is 39.4 °C.
Regarding GAAAGGGGAAACCCCTTC (((.(((....))).))), the folding enthalpy in data set [1] was -62.1 kJ/mol. In addition, the Tm in data set [2] is 39.9 °C.
On the same counts, the results for GATCCTCGTTAGGATC ((((((....)))))) are -164 kJ/mol and 51.7 °C.
Taken in the same sequence, the figures for GATCACCCCCGTGATC ((((((....)))))) were -150 kJ/mol and 55 °C.
GATCGGCGTCCGATC ((((((...)))))): in data set [1], the folding enthalpy was -169 kJ/mol. Also, the Tm in data set [2] came to 56.4 °C.
